# Data reported in ChEMBL document CHEMBL3272210, “Effect of the solvent-dependent conformational system of hydroxyureas on predicted vs. observed log P” (J Med Chem, 1977).
# Tests used:
# [1] = Octanol-water partition coefficient, log P of the compound after 72 hrs; format: physicochemical
# How it was run: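 Known amounts (100 mg, 500 mg, 1.0 g) are shaken in equal volumes of 1-octanol and water pH 7.4 for 72 h, the optimal time. The aqueous layer is lyophilized, and the recovered compound is weighed and purity-checked. Values were cross-checked by colorimetry or UV for some compounds.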
# Rattus norvegicus [2] = organism: Rattus norvegicus; experiment: Inhibition of rat hepatoma ribonucleotide reductase using ATP relative to hydroxyurea
# How it was run: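 Same 32P-CDP reduction assay, 30 min, 37 °C, ATP 2.1 mM, aqueous inhibitor. Each determination includes hydroxyurea as positive control. ID50 (four levels, two trials each) is divided relative to that run's hydroxyurea ID50, and ratios are averaged across determinations.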
# Rattus norvegicus [3] = organism: Rattus norvegicus; experiment: Inhibition of rat hepatoma ribonucleotide reductase using ATP and Me2SO solvent
# How it was run: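 Rat Novikoff ascites hepatoma reductase, partially purified, assayed in 8.3 mM phosphate pH 7, 2.1 mM ATP, 4.2 mM MgAc2, 0.04 mM ferrous ammonium sulfate, 6.3 mM DTT, 1.0 μM thioredoxin, 0.17 mM 32P-CDP. Inhibitor is predissolved in DMSO and diluted to 1% DMSO final, then added on ice before enzyme, followed by 30 min at 37 °C. Dowex-50 readout. ID50 extrapolated from four concentrations tested in duplicate.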
# L1210 = experiment: Antitumor activity against mouse L1210 cells xenografted in host assessed as growth inhibition treated ip for 9 days; format: functional
# Rattus norvegicus [4] = organism: Rattus norvegicus; experiment: Inhibition of rat hepatoma ribonucleotide reductase using ATP
# How it was run: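 Partially purified rat Novikoff ascites hepatoma reductase (~0.2 mg) in pH 7 phosphate (8.3 mM) with 2.1 mM ATP, 4.2 mM MgAc2, Fe2+ (0.04 mM), 6.3 mM DTT, 1.0 μM rat thioredoxin and 0.17 mM 32P-CDP. Aqueous inhibitor is present before enzyme is added on ice, then 37 °C for 30 min. Perchloric acid stop, Dowex-50 product separation. Four concentrations, duplicate trials, ID50 by graphing/extrapolation.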
# Rattus norvegicus [5] = organism: Rattus norvegicus; experiment: Inhibition of rat hepatoma ribonucleotide reductase using ATP and Me2SO solvent relative to hydroxyurea
SMILES,logP at 72 h [1],Ratio (Rattus norvegicus [2]),ID50 (Rattus norvegicus [3]),ID50 (Rattus norvegicus [4]),Ratio (Rattus norvegicus [5]),T/C (L1210)
CC(C)(C)NC(=O)NO,0.5,9.5,400 µM,,,
CCCCNC(=O)NO,0.32,6.8,750 µM,,,
O=C(NO)Nc1ccccc1,0.41,,,,,
CCCNC(=O)NO,0.22,3.8,340 µM,340 µM,3.8,146%
O=C(NO)Nc1ccc(Cl)cc1,1.39,,,,,
CC(C)NC(=O)NO,0.2,19,,800 µM,,<125%

# Further lines, with some results ahead:
logP at 72 h [1],Ratio (Rattus norvegicus [2]),ID50 (Rattus norvegicus [3]),ID50 (Rattus norvegicus [4]),Ratio (Rattus norvegicus [5]),SMILES,T/C (L1210)
-1.27,1,,110 µM,,NC(=O)NO [HYDROXYUREA],291%
-0.76,,,,,CCNC(=O)NO,137%
-0.46,0.9,,100 µM,,CN(O)C(N)=O,162%
-0.1,1.5,,170 µM,,CCN(O)C(N)=O,168%
